Rows were chosen to be rich in hits. Some 2.5% of all compounds tested hit in one or more screens of this group.
PAD4 FP inh: blocks human protein arginine deiminase 4. inhibition, % at 6.36 µM. AID 485272. recombinant PAD4, RCA probe fluorescence polarization. Q9UM07. 330,000 compounds, 0.41% hits;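 active = percent inhibition above a cutoff equal to the mean of all tested compounds plus 3 SD, cut at about 15% in these data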;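 also: 0% = PAD4 with RCA probe and DMSO and 100% = probe without PAD4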
E coli Lon inh: E. coli protease La inhibition; purified E. coli Lon protease, fluorescence polarization; AID 602123; P0A9M0; 360,000 compounds, 0.42% hits; inhibition, % at 7.94 µM; in the data active = inhibition above about 13%, passing the limit was not always enough;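 also: 0% = enzyme with probe and DMSO and 100% = no enzyme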
GSTO1 inh: counter-screen for RBBP9 inhibitors: inhibitors of human GSTO1; inhibition, % at 5.96 µM; 300,000 compounds, 1.1% hits; recombinant GSTO1, activity-based probe fluorescence polarization; P78417;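 active = inhibition above the campaign mean inhibition plus 3 SD, cut at about 35% in these data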;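 also: 0% = GSTO1-1 with DMSO and 100% = wells lacking GSTO1-1 enzyme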
Target sequence (P78417 whole entry, looked up): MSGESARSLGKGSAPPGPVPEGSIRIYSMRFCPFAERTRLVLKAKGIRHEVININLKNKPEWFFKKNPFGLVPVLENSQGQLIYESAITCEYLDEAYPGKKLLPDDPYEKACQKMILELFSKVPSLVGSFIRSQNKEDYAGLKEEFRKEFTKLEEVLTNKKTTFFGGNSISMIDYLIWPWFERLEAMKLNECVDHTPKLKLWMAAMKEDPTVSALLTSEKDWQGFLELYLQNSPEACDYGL
TDP2 inh: TDP2 (human) inhibition, absorbance primary screen; inhibition, % at 12.8 µM; 370,000 compounds, 0.34% hits; recombinant TDP2, T5PNP hydrolysis, p-nitrophenol absorbance 415 nm; O95551;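 active = inhibition above the mean of all tested compounds plus 3 SD, set per campaign, cut at about 25% in these data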;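 also: 0% = DMSO with enzyme and 100% = buffer with substrate but no TDP2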
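System: recombinant human TDP2 / Amount: 120 nM TDP2 per well / Also added: 5 mM T5PNP chromogenic substrate / Doses: 12.8 µM single point, 1% DMSO / Incubation: 2 h at 37 °C / Detection: p-Nitrophenol epi absorbance / Evaluation: % inhibition relative to enzyme-containing and enzyme-free wells / Repeats: singlicate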
PRMT1 FP inh: PRMT1 (human) inhibition, primary screen; 370,000 compounds, 1.3% hits; AID 652257; inhibition, % at 2.79 µM; recombinant PRMT1, activity-based probe fluorescence polarization;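 active = inhibition above about 21% made by adding two undisclosed values, limit read from the data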
Target sequence (Q99873 whole entry, looked up): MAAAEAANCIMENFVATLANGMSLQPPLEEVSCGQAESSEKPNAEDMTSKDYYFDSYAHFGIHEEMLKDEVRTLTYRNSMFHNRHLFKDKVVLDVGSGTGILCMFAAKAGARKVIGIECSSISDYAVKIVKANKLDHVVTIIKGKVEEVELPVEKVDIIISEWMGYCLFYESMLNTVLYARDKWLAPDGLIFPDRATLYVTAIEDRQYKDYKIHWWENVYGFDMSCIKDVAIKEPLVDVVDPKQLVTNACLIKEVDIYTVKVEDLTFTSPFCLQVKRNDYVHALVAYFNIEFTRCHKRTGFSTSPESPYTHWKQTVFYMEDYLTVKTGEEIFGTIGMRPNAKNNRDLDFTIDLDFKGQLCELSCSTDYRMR
PRMT1 inh conf: confirmation of human PRMT1 inhibitors. shares compounds with PRMT1 FP inh. recombinant His-PRMT1, activity-based probe fluorescence polarization. inhibition, % at 2.79 µM. 3,300 compounds, 42% hits;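 active = mean inhibition across replicates above the hit cutoff derived for the earlier primary screen, cut at about 22% in these data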
The depositor's hits bear a star; . = no result shown.

SMILES	PAD4 FP inh	E coli Lon inh	GSTO1 inh	TDP2 inh	PRMT1 FP inh	PRMT1 inh conf
O=C(NC1CCCCC1)C(c1cccc2ccccc12)n1c(=O)c(-c2ccco2)nc2ccccc21 (centres undefined)	.	.	.	9	29*	19
CCOc1ccc(N=c2scc(-c3ccc(OC)cc3)n2CCO)cc1	-2	-3	4	-1	26*	-1
CC[C@]1(C(=O)OC)[C@H]2C(=O)N(Cc3ccccc3)C(=O)[C@H]2[C@H]2CN=C(SCC(=O)c3ccccc3)N21	5	8	.	6	54*	58*
CCCC(C)c1nnc(NC(=O)c2cc(C(=O)OC)cc([N+](=O)[O-])c2)s1 (centres undefined)	-4	-7	-28	-3	29*	54*
CC(=Nc1ccc(Br)cc1)c1sc2ccccc2c1O	5	-71	5	-11	28*	11
Clc1ccc(N=c2ssnc2Cl)cc1	-8	-1	3	8	73*	93*
CCC(C)(C)n1nnnc1C(c1ccc(O)c(OC)c1)N1CCN(c2nc3ccccc3s2)CC1 (centres undefined)	-3	5	0	4	36*	36*
C/C(=C/c1nc(N)n(Cc2ccccc2)c1Cc1ccccc1)Cn1[nH]c(=O)n(-c2ccccc2)c1=O	.	.	.	0	1	.
CC(=O)OCC1=C(C(=O)O)N2C(=O)C(NC(=O)c3ccc(COc4cccc(Cl)c4Cl)o3)C2SC1 (centres undefined)	-4	9	-12	20	37*	13
CCN1/C(=C/C(=O)c2ccco2)Sc2ccccc21	-1	-14	14	-11	45*	6
CCOC(=O)C1=C(O)/C(=C\c2ccc(CNS(=O)(=O)c3ccc(Br)cc3)o2)N=C1C	-3	-10	19	-3	34*	15
COc1ccc(S[C@]2(C(=O)N3CCCC3)CC(=O)N(c3ccsc3)[C@@H]2c2ccc(OC)cc2)cc1	.	.	.	-4	2	.
CCOC(=O)c1csc(NC(=O)C2CCCN(S(=O)(=O)c3cccs3)C2)n1 (centres undefined)	.	.	.	7	7	.
COC(=O)C1=C(O)/C(=C\c2ccc(CNS(=O)(=O)c3ccccc3)o2)N=C1C	2	1	20	1	39*	16
CC[C@H](C(=O)Nc1ccccc1N1CCCC1)c1ccccc1	.	.	.	4	-3	.
Cn1ccnc1C(O)c1cc(C(C)(C)C)c(O)c(C(C)(C)C)c1 (centres undefined)	-5	-9	11	-5	37*	13
O=C(CC1CCCC1)N1CC[C@H]2[C@H](CCCN2Cc2ccc(F)cc2)C1	.	.	.	-5	1	.
O=C1/C(=C/c2ccccc2)CCc2ccc(Cl)nc21	.	-1	.	1	3	.
COC(=O)C(C)Sc1n[nH]c(=S)s1 (centres undefined)	0	6	3	-7	35*	3
Cn1ncc(Br)c1C(=O)N1CCCCCC1	2	-6	4	3	5	.
O=C(O)c1cc(N2C(=O)C=CC2=O)cc(N2C(=O)C=CC2=O)c1	.	5	.	13	75*	97*
C[C@H](O)[C@@H]1CN2CCc3c([nH]c4c(-c5ccc6c(c5)OCO6)cccc34)[C@@H]2C[C@@H]1N(C)C(=O)c1ccccc1F	.	.	.	-2	1	.
CC(C)(C)n1nnnc1C(c1ccncc1)N1CCN(c2ccc(O)cc2)CC1 (centres undefined)	-3	0	13	-2	27*	4
O=C(CSc1nnc(-c2ccccn2)n1-c1ccc(Cl)cc1)Nc1cccc2ccccc12	.	.	.	-4	-1	.
COc1cc(O)c(C(CC(=O)N2CC(C)OC(C)C2)c2ccc3c(c2)OCO3)c(OC)c1 (centres undefined)	.	.	.	4	3	.
SMILES	PAD4 FP inh	E coli Lon inh	GSTO1 inh	TDP2 inh	PRMT1 FP inh	PRMT1 inh conf
CCOc1ccc(S(=O)(=O)N2CCC(C(=O)NCC3CCCO3)CC2)cc1Cl (centres undefined)	4	0	1	-3	-1	.
O=Cc1cn(-c2ccccc2)nc1-c1ccccc1	-1	-9	1	4	-2	.
CC1(C)CC(=O)C2=C(C1)Nc1cc3c(cc1C2c1ccc2c(c1)OCO2)OCO3 (centres undefined)	0	-7	6	-6	8	.
Cc1cc2nc(-c3ccco3)c(Cc3ccccc3C(F)(F)F)n2c(C)c1Br	.	6	.	6	36*	17
CN(C(=O)C1CCN(c2cncnc2)CC1)C1CCCCC1	.	.	.	-5	-2	.
COc1ccc(-n2ccnc(SCC(=O)NCc3ccc(C)cc3)c2=O)cc1Cl	-8	-14	1	17	36*	21
Oc1ccc(CNc2ccccc2C(F)(F)F)c2cccnc12	.	.	.	3	47*	33*
Cc1cc(O)ccc1Nc1nc(-c2sc(N)nc2C)cs1	-3	-11	20	17	34*	14
CC1C(c2ccccc2)OCCN1C=NC#N (centres undefined)	.	-1	.	8	1	.
CN(CC(=O)N1CCOCC1)C(=O)CSc1nc2ccccc2s1	1	4	-7	6	26*	34*
Cc1ccc(SC2CC(=O)N(c3ccc4c(c3)OCCO4)C2=O)cc1 (centres undefined)	-1	1	-1	0	36*	26*
COc1ccc2c(c1)CN(C)S(=O)(=O)c1ccccc1-2	-2	-13	.	11	-3	.
O=C(CNC(=O)c1ccccc1)NCC(=O)OCC(=O)c1ccc(F)cc1	2	1	3	-5	2	.
COc1cccc(C2=CC(c3ccc(C)cc3)n3ncnc3N2)c1 (centres undefined)	2	.	1	.	.	.
CCOC(=O)c1c(N2C(=O)CC(Sc3ccccc3C(=O)O)C2=O)sc2c1CCCC2 (centres undefined)	6	1	5	-5	53*	52*
Cc1cc(Cl)c2oc(C(=O)N3CCOCC3)c(C)c2c1	.	0	.	-5	-1	.
CNc1ccc(Br)cc(C(=O)/C=C/c2cccc(OC)c2OC)c1=O	-3	6	32	2	30*	18
Oc1c(C=Nc2cccc3cccnc23)sc2ccccc12	1	.	7	12	31*	32*
COc1ccc(C2=CSC3=C(C(=O)c4cccc(S(=O)(=O)N(C)C)c4)CCN23)cc1	0	-14	0	-2	28*	27*
CCn1cnc2c(NCc3cccnc3)nc(C#N)nc21	.	.	.	1	-1	.
COc1ccc(CCNC(=O)C(=O)NCC2OCCN2S(=O)(=O)c2ccc(OC)cc2)cc1 (centres undefined)	5	-2	0	1	30*	0
Cc1ccc(-n2c(C)cc(/C=C3\SC(=O)NC3=O)c2C)cc1	-3	-3	3	3	0	.
